Source: ChEMBL document CHEMBL1126988, “Quinolone antibacterials containing the new 7-[3-(1-aminoethyl)-1- pyrrolidinyl] side chain: the effects of the 1-aminoethyl moiety and its stereochemical configurations on potency and in vivo efficacy” (J Med Chem, 1993)
Values after ≈ are worked out from the molar mass of the structure shown.

Key:
Enterococcus faecalis = assay: Minimum inhibitory concentration was evaluated in vitro against Enterococcus faecalis MGH-2; type: functional
Outline: (§1)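 Standard microtitration broth assay against a panel of 10 Gram-positive and Gram-negative organisms. MIC read in µg/mL and averaged over multiple experiments.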

Klebsiella pneumoniae = assay: Minimum inhibitory concentration was evaluated in vitro against Klebsiella pneumoniae MGH2; type: functional; settings: Klebsiella pneumoniae; read-out: MIC; outline: as §1
Streptococcus pneumoniae [1] = assay: Antibacterial activity expressed as Minimum inhibitory concentration was evaluated in vitro against Streptococcus pneumoniae SV-1; type: functional
Outline: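 Standard microtitration broth MIC (μg/mL), averaged from multiple experiments; one of a 10-organism Gram-positive/Gram-negative panel.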

Staphylococcus aureus [2] = assay: Minimum inhibitory concentration was evaluated in vitro against Staphylococcus aureus H 228; type: functional; outline: as §1
Providencia rettgeri = assay: Minimum inhibitory concentration was evaluated in vitro against Providencia rettgeri M1771; type: functional; settings: Providencia rettgeri; read-out: MIC; outline: as §1
Escherichia coli [3] = assay: Antibacterial activity in vitro against Escherichia coli Vogel; type: functional; settings: Escherichia coli; read-out: MIC; outline: as §1
Streptococcus pyogenes [4] = assay: Compounds were evaluated in vivo for antibacterial activity for mouse protection against Streptococcus pyogenes C 203 after subcutaneous administration; type: functional; settings: C 203, sc, read-out: PD50
Staphylococcus aureus [5] = assay: Minimum inhibitory concentration was evaluated in vitro against Staphylococcus aureus UC 76; type: functional; outline: as §1
Pseudomonas aeruginosa = assay: Minimum inhibitory concentration was evaluated in vitro against Pseudomonas aeruginosa UI-18; type: functional; settings: Pseudomonas aeruginosa; read-out: MIC; outline: as §1
Streptococcus pyogenes [6] = assay: Compounds were evaluated in vivo for antibacterial activity for mouse protection against Streptococcus pyogenes C 203 after oral administration; type: functional; settings: for ED50: C 203, po, read-out: PD50
Enterobacter cloacae = assay: Minimum inhibitory concentration in vitro against Enterobacter cloacae MA 2646; type: functional; settings: Enterobacter cloacae; read-out: MIC
Streptococcus pyogenes [7] = assay: Minimum inhibitory concentration was evaluated in vitro against Streptococcus pyogenes C 203; type: functional; outline: as §1
Streptococcus pneumoniae [8] = assay: Minimum inhibitory concentration was evaluated in vitro against Streptococcus pneumoniae SV-1; type: functional; outline: as §1
Escherichia coli [9] = assay: Antibacterial activity against Escherichia coli Vogel after subcutaneous administration in mouse; type: functional; settings: for ED50: Escherichia coli, sc, read-out: PD50
Escherichia coli [10] = assay: Antibacterial activity against Escherichia coli Vogel after oral administration in mouse; type: functional; settings: Escherichia coli, po; read-out: PD50
DNA gyrase = DNA gyrase (Escherichia coli, UniProt P0AES4+P0AES6); assay: Inhibition against DNA gyrase; type: protein-complex assay
Streptococcus pyogenes [11] = assay: Antibacterial activity measured as mouse protection against Streptococcus pyogenes C 203 after subcutaneous administration; type: functional; settings: Streptococcus pyogenes, C 203, sc; read-out: PD50
Mus musculus [12] = organism: Mus musculus; assay: Compound was evaluated for phototoxicity no-effect dose in mouse; type: functional
Outline: (§2)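 Depilated female CD-1 mice, five per dose plus controls. Animals are dosed orally and then exposed daily to UV-A (320–400 nm) for 3 h, for up to 4 days or until a definite positive response. Redness or erythema relative to controls, read 24 h after irradiation, counts as positive. Reported as the highest dose with no effect (mg/kg).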

[13] = Clonogenic cytotoxicity against hamster V-79 cells; type: functional, Cricetulus griseus, V79
Outline: (§3)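 Chinese hamster V-79 cells grown overnight, then drug-treated for 3 h at 37 °C. Medium is replaced with fresh medium and cells are incubated 5 days to allow colony formation. IC50 (µg/mL) is the concentration inhibiting colony formation by 50% relative to control.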

Mus musculus [14] = organism: Mus musculus; assay: Compounds were evaluated for phototoxicity no-effect dose in mouse; type: functional; outline: as §2
[15] = target: DNA gyrase (Escherichia coli) (UniProt P0AES6+P0AES4); assay: Initial inhibition as minimal concentration to induce cleavage of DNA gyrase complex; type: protein-complex assay
Outline: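 DNA gyrase isolated and purified from E. coli H560. Uses the initial cleavage method with relaxed Col E1 plasmid DNA as substrate. Read-out is the lowest drug concentration (µg/mL) giving detectable cleavage, seen by agarose gel electrophoresis with ethidium bromide staining. Averaged over multiple experiments, accurate to ±50%.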

Streptococcus pyogenes [16] = assay: Antibacterial activity expressed as Minimum inhibitory concentration was evaluated in vitro against Streptococcus pyogenes C 203; type: functional; outline: as §1
[17] = Compound was evaluated for clonogenic cytotoxicity against hamster V-79 cells; 50% Inhibition; type: functional, cell-based; settings: Cricetulus griseus, V79; outline: as §3
[18] = Enterococcus faecalis, read-out: MIC
[19] = Staphylococcus aureus, read-out: MIC
[20] = Streptococcus pyogenes, read-out: MIC
[21] = Streptococcus pneumoniae, read-out: MIC

SMILES: CCN[C@@H](C)[C@H]1CCN(c2nc3c(cc2F)c(=O)c(C(=O)O)cn3C2CC2)C1
- MIC (Enterococcus faecalis; [18]): 0.8 µg/mL (≈ 2.06 µM)
- MIC (Klebsiella pneumoniae): 0.8 µg/mL (≈ 2.06 µM)
- MIC (Streptococcus pneumoniae [1]): 0.2 µg/mL (≈ 0.515 µM)
- MIC (Staphylococcus aureus [2]; [19]): 0.8 µg/mL (≈ 2.06 µM)
- MIC (Providencia rettgeri): 3.1 µg/mL (≈ 7.98 µM)
- MIC (Escherichia coli [3]): 0.4 µg/mL (≈ 1.03 µM)
- ED50 (Streptococcus pyogenes [4]): 12 mg/kg
- MIC (Staphylococcus aureus [5]; [19]): 400 ng/mL (≈ 1.03 µM)
- MIC (Pseudomonas aeruginosa): 6.3 µg/mL (≈ 16.2 µM)
- ED50 (Streptococcus pyogenes [6]): 12 mg/kg
- MIC (Enterobacter cloacae): 0.8 µg/mL (≈ 2.06 µM)
- MIC (Streptococcus pyogenes [7]; [20]): 0.4 µg/mL (≈ 1.03 µM)

SMILES: NCC1CCN(c2cc3c(cc2F)c(=O)c(C(=O)O)cn3C2CC2)C1 (stereo not given)
- MIC (Enterococcus faecalis; [18]): 0.05 µg/mL (≈ 0.145 µM)
- MIC (Klebsiella pneumoniae): 0.1 µg/mL (≈ 0.29 µM)
- MIC (Streptococcus pneumoniae [8]; [21]): 0.013 µg/mL (≈ 0.0376 µM)
- MIC (Staphylococcus aureus [2]; [19]): 0.05 µg/mL (≈ 0.145 µM)
- MIC (Providencia rettgeri): 0.2 µg/mL (≈ 0.579 µM)
- ED50 (Escherichia coli [9]): 2 mg/kg
- MIC (Escherichia coli [3]): 0.05 µg/mL (≈ 0.145 µM)
- MIC (Staphylococcus aureus [5]; [19]): 6 ng/mL (≈ 0.0174 µM)
- MIC (Pseudomonas aeruginosa): 0.8 µg/mL (≈ 2.32 µM)
- ED50 (Streptococcus pyogenes [6]; Streptococcus pyogenes): > 100 mg/kg
- MIC (Enterobacter cloacae): 0.1 µg/mL (≈ 0.29 µM)
- ED50 (Escherichia coli [10]): > 100 mg/kg
- IC50 (DNA gyrase): 1450 nM
- MIC (Streptococcus pyogenes [7]; [20]): 0.013 µg/mL (≈ 0.0376 µM)
- ED50 (Streptococcus pyogenes [11]): 4 mg/kg

SMILES: C[C@@H](N)[C@H]1CCN(c2nc3c(cc2F)c(=O)c(C(=O)O)cn3C2CC2)C1 (racemic)
- MIC (Enterococcus faecalis): 0.1 µg/mL (≈ 0.277 µM)
- MIC (Klebsiella pneumoniae): 0.1 µg/mL (≈ 0.277 µM)
- MIC (Streptococcus pneumoniae [8]): 0.05 µg/mL (≈ 0.139 µM)
- MIC (Staphylococcus aureus [2]): 0.2 µg/mL (≈ 0.555 µM)
- MIC (Providencia rettgeri): 0.2 µg/mL (≈ 0.555 µM)
- PD50 (Escherichia coli [9]): 1 mg/kg
- Dose (Mus musculus [12]): >100 mg/kg
- MIC (Escherichia coli [3]): 0.05 µg/mL (≈ 0.139 µM)
- MIC (Staphylococcus aureus [5]): 25 ng/mL (≈ 0.0694 µM)
- MIC (Pseudomonas aeruginosa): 0.8 µg/mL (≈ 2.22 µM)
- PD50 (Streptococcus pyogenes [6]): 15 mg/kg
- MIC (Enterobacter cloacae): 0.05 µg/mL (≈ 0.139 µM)
- Cytotoxicity [13]: 84 µg/mL
- IC50 (DNA gyrase): 6940 nM
- MIC (Streptococcus pyogenes [7]): 0.05 µg/mL (≈ 0.139 µM)
- ED50 (Streptococcus pyogenes [11]): 5 mg/kg

SMILES: NCC1CCN(c2nc3c(cc2F)c(=O)c(C(=O)O)cn3C2CC2)C1 (stereo not given)
- MIC (Enterococcus faecalis; [18]): 0.025 µg/mL (≈ 0.0722 µM)
- MIC (Klebsiella pneumoniae): 0.1 µg/mL (≈ 0.289 µM)
- MIC (Streptococcus pneumoniae [8]; [21]): 0.1 µg/mL (≈ 0.289 µM)
- MIC (Staphylococcus aureus [2]; [19]): 0.1 µg/mL (≈ 0.289 µM)
- MIC (Providencia rettgeri): 0.4 µg/mL (≈ 1.15 µM)
- ED50 (Escherichia coli [9]): 1 mg/kg
- MIC (Escherichia coli [3]): 0.05 µg/mL (≈ 0.144 µM)
- MIC (Staphylococcus aureus [5]; [19]): 3 ng/mL (≈ 0.00866 µM)
- MIC (Pseudomonas aeruginosa): 0.2 µg/mL (≈ 0.577 µM)
- ED50 (Streptococcus pyogenes [6]; Streptococcus pyogenes): 39 mg/kg
- MIC (Enterobacter cloacae): 0.1 µg/mL (≈ 0.289 µM)
- ED50 (Escherichia coli [10]): 17 mg/kg
- IC50 (DNA gyrase): 2170 nM
- MIC (Streptococcus pyogenes [7]; [20]): 0.025 µg/mL (≈ 0.0722 µM)
- ED50 (Streptococcus pyogenes [11]): 4 mg/kg

SMILES: CN[C@H](C)[C@H]1CCN(c2c(F)cc3c(=O)c(C(=O)O)cn(C4CC4)c3c2OC)C1 (racemic)
- MIC (Enterococcus faecalis; [18]): 0.025 µg/mL (≈ 0.062 µM)
- MIC (Klebsiella pneumoniae): 0.1 µg/mL (≈ 0.248 µM)
- MIC (Streptococcus pneumoniae [8]; [21]): 0.003 µg/mL (≈ 0.00744 µM)
- Dose (Mus musculus [14]): >100 mg/kg
- MIC (Staphylococcus aureus [2]; [19]): 0.013 µg/mL (≈ 0.0322 µM)
- MIC (Providencia rettgeri): 0.2 µg/mL (≈ 0.496 µM)
- ED50 (Escherichia coli [9]): 1 mg/kg
- Initial inhibition [15]: < 0.5 µg/mL
- MIC (Escherichia coli [3]): 0.05 µg/mL (≈ 0.124 µM)
- MIC (Staphylococcus aureus [5]; [19]): 3 ng/mL (≈ 0.00744 µM)
- MIC (Pseudomonas aeruginosa): 0.8 µg/mL (≈ 1.98 µM)
- MIC (Streptococcus pyogenes [16]): 3 ng/mL (≈ 0.00744 µM)
- MIC (Enterobacter cloacae): 0.05 µg/mL (≈ 0.124 µM)
- Cytotoxicity [13]: 33 µg/mL
- ED50 (Escherichia coli [10]): 5 mg/kg
- ED50 (Streptococcus pyogenes [11]): 0.1 mg/kg

SMILES: CN[C@H](C)[C@@H]1CCN(c2nc3c(cc2F)c(=O)c(C(=O)O)cn3C2CC2)C1
- MIC (Enterococcus faecalis; [18]): 0.1 µg/mL (≈ 0.267 µM)
- IC50 [17]: 88 µg/mL (≈ 235 µM)
- MIC (Klebsiella pneumoniae): 0.2 µg/mL (≈ 0.534 µM)
- MIC (Streptococcus pneumoniae [8]; [21]): 0.025 µg/mL (≈ 0.0668 µM)
- Dose (Mus musculus [14]): 30 mg/kg
- MIC (Staphylococcus aureus [2]; [19]): 0.1 µg/mL (≈ 0.267 µM)
- MIC (Providencia rettgeri): 0.4 µg/mL (≈ 1.07 µM)
- ED50 (Escherichia coli [9]): 1 mg/kg
- MIC (Escherichia coli [3]): 0.1 µg/mL (≈ 0.267 µM)
- MIC (Staphylococcus aureus [5]; [19]): 50 ng/mL (≈ 0.134 µM)
- MIC (Pseudomonas aeruginosa): 1.6 µg/mL (≈ 4.27 µM)
- MIC (Enterobacter cloacae): 0.1 µg/mL (≈ 0.267 µM)
- ED50 (Escherichia coli [10]): 5 mg/kg
- MIC (Streptococcus pyogenes [7]; [20]): 0.05 µg/mL (≈ 0.134 µM)

SMILES: CCNCC1CCN(c2c(F)cc3c(=O)c(C(=O)O)cn(C4CC4)c3c2F)C1 (stereo not given) [PD-117558]
- MIC (Staphylococcus aureus [2]; [19]): 0.025 µg/mL (≈ 0.0639 µM)
- MIC (Providencia rettgeri): 0.2 µg/mL (≈ 0.511 µM)
- MIC (Escherichia coli [3]): 0.05 µg/mL (≈ 0.128 µM)
- ED50 (Streptococcus pyogenes [4]): 0.8 mg/kg
- ED50 (Streptococcus pyogenes [6]): 1 mg/kg
- MIC (Enterobacter cloacae): 0.1 µg/mL (≈ 0.255 µM)
- ED50 (Escherichia coli [10]): 4 mg/kg
